This experiment deals with T1, Nitric oxide synthase, inducible (Mus musculus, UniProt P29477).
T1 sequence (P29477 whole entry): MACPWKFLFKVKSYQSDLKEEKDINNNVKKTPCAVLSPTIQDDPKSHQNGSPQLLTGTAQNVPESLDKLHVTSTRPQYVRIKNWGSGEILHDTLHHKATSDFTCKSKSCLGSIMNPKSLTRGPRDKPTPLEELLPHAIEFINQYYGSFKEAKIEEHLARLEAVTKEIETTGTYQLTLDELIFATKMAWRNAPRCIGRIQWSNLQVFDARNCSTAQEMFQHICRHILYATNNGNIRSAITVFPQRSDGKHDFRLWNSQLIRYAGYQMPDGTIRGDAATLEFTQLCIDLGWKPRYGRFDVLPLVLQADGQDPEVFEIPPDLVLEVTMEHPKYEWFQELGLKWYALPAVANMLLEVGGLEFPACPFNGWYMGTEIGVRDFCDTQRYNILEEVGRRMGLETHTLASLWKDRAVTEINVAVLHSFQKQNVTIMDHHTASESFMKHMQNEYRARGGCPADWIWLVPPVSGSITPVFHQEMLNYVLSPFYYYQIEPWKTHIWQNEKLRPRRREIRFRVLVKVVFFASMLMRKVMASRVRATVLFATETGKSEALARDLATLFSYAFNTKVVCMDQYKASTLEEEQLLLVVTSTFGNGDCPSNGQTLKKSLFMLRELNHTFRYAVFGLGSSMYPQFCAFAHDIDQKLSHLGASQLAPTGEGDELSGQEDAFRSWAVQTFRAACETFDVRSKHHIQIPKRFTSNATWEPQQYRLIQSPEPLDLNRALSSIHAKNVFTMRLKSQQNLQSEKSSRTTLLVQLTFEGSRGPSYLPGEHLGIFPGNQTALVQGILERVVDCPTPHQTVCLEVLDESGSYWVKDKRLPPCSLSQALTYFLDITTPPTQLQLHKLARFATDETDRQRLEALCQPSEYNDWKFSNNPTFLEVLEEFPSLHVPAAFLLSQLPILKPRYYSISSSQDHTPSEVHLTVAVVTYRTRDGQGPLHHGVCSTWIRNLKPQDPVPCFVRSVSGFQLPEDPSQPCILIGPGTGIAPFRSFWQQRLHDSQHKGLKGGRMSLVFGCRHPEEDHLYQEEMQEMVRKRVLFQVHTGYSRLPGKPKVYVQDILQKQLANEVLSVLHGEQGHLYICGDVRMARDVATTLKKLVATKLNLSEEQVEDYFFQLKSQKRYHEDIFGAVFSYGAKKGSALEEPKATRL
Put plainly: Inhibition of inducible NOS mediated nitric oxide production in LPS-activated Kunming mouse macrophages. The method in brief:
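Peritoneal exudate cells from female Kunming mice (18–22 g), elicited 2 d earlier by ip 3% starch (1 mL). Cells (10^6/well) precultured 4 h at 37 °C in DMEM with 5% FCS, then washed to keep the adherent macrophages (>95% by Giemsa). Stimulated with LPS 10 µg/mL plus graded compound for 20 h. Nitrite/nitrate measured after nitrate reductase conversion, read colorimetrically. Inhibition % calculated, IC50 read graphically. L-NNA positive control.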
Turning to `N=C(NCCCCCC(=O)N[C@@H]1CN[C@H](C(=O)Nc2cc(Cl)cc(Cl)c2)C1)N[N+](=O)[O-]`, it took 87.3 µM to reach half-maximal inhibition (IC50).
Consider `N=C(NCCCCCC(=O)N[C@@H]1CN[C@H](C(=O)NC2CCCCC2)C1)N[N+](=O)[O-]`, for which the half-inhibitory concentration (IC50) was determined as 7.37 µM.
Molecule `N=C(NCCCCCC(=O)N[C@@H]1CN[C@H](C(=O)Nc2ccccc2F)C1)N[N+](=O)[O-]` displayed an IC50 of 13.1 µM.
In turn, `N=C(NCCCCCC(=O)N[C@@H]1CN[C@H](C(=O)Nc2ccc(F)cc2)C1)N[N+](=O)[O-]` yielded an IC50 of 87 µM. Compared with the last molecule, the IC50 is about 6.6-fold higher.
In the case of `Cc1ccc(NC(=O)[C@@H]2C[C@H](NC(=O)CCCCCNC(=N)N[N+](=O)[O-])CN2)cc1Cl` it was 2.5 µM; in that of `N=C(NCCCCCC(=O)N[C@@H]1CN[C@H](C(=O)Nc2ccc(Cl)cc2)C1)N[N+](=O)[O-]`, 80 µM; in that of `N=C(NCCCCCC(=O)N[C@@H]1CN[C@H](C(=O)Nc2ccc(F)c(F)c2F)C1)N[N+](=O)[O-]`, 36.2 µM.
Regarding `N=C(NCCCCCC(=O)N[C@@H]1CN[C@H](C(=O)Nc2ccc(F)c(F)c2)C1)N[N+](=O)[O-]`, the midpoint of inhibition, the IC50, lay at 2.68 µM.
With `N=C(NCCCCCC(=O)N[C@@H]1CN[C@H](C(=O)Nc2ccccc2)C1)N[N+](=O)[O-]`, the midpoint of inhibition, the IC50, lay at 2.36 µM. The IC50 values of the last two molecules are within 1.5-fold of each other.
As to `N=C(NCCCCCC(=O)N[C@@H]1CN[C@H](C(=O)Nc2cc(Cl)ccc2Cl)C1)N[N+](=O)[O-]`, the IC50 is 105 µM. This IC50 is about 44-fold higher than that of the molecule before.
In turn, `N=C(NCCCCCC(=O)N[C@@H]1CN[C@H](C(=O)Nc2cccc([N+](=O)[O-])c2)C1)N[N+](=O)[O-]` had a half-inhibitory concentration (IC50) of 46 µM.
For `N=C(NCCCCCC(=O)N[C@@H]1CN[C@H](C(=O)Nc2ccc([N+](=O)[O-])cc2)C1)N[N+](=O)[O-]`, the IC50 came out at 25 µM.
`Cc1cccc(NC(=O)[C@@H]2C[C@H](NC(=O)CCCCCNC(=N)N[N+](=O)[O-])CN2)c1` displayed an IC50 of 120 µM.
In the case of `Cc1ccccc1NC(=O)[C@@H]1C[C@H](NC(=O)CCCCCNC(=N)N[N+](=O)[O-])CN1`, 119 µM corresponded to half-maximal inhibition (IC50). The IC50 values of the last two molecules are within 1.5-fold of each other.
In the case of `COc1ccc(NC(=O)[C@@H]2C[C@H](NC(=O)CCCCCNC(=N)N[N+](=O)[O-])CN2)cc1` it was 26.7 µM; in that of `N=C(NCCCCCC(=O)N[C@@H]1CN[C@H](C(=O)Nc2ccc(Cl)cc2Cl)C1)N[N+](=O)[O-]`, 15.5 µM; in that of `N=C(NCCCCCC(=O)N[C@@H]1CN[C@H](C(=O)Nc2ccccc2Cl)C1)N[N+](=O)[O-]`, 108 µM.
As for `N=C(NCCCCCC(=O)N[C@@H]1CN[C@H](C(=O)Nc2ccc(F)cc2F)C1)N[N+](=O)[O-]`, the IC50 worked out at 139 µM.
Take `Cc1ccc(NC(=O)[C@@H]2C[C@H](NC(=O)CCCCCNC(=N)N[N+](=O)[O-])CN2)c(C)c1`: inhibition was half-maximal at 120 µM (IC50).
The figure for `N=C(NCCCCCC(=O)N[C@@H]1CN[C@H](C(=O)NCc2ccccc2)C1)N[N+](=O)[O-]` is 43.5 µM; for `N=C(NCCCCCC(=O)N[C@@H]1CN[C@H](C(=O)Nc2ccc(Br)cc2)C1)N[N+](=O)[O-]` it is 74.6 µM; for `N=C(NCCCCCC(=O)N[C@@H]1CN[C@H](C(=O)Nc2cccc(Cl)c2)C1)N[N+](=O)[O-]` it is 13 µM.
The figure for `Cc1ccc(NC(=O)[C@@H]2C[C@H](NC(=O)CCCCCNC(=N)N[N+](=O)[O-])CN2)cc1` is 123 µM.
Take `N=C(NCCCCCC(=O)N[C@@H]1CN[C@H](C(=O)Nc2cc(F)cc(F)c2)C1)N[N+](=O)[O-]`: the IC50 was determined as 11.7 µM.
`CCOc1ccc(NC(=O)[C@@H]2C[C@H](NC(=O)CCCCCNC(=N)N[N+](=O)[O-])CN2)cc1` showed an IC50 of 162 µM. This IC50 lies about 14-fold higher than the previous one.
In the case of `N=C(NCCC[C@H](N)C(=O)O)N[N+](=O)[O-]` [NITROARGININE], half-maximal inhibition (IC50) was put at 14.7 µM.

What is called IC50 is the midpoint of a concentration-inhibition curve. Low values mean greater potency, high ones weaker potency.

The values above are taken from ChEMBL document CHEMBL1143872, “Design, synthesis, and preliminary evaluation of 4-(6-(3-nitroguanidino)hexanamido)pyrrolidine derivatives as potential iNOS inhibitors” (Bioorg Med Chem, 2008).
